{"source": "paper PMC11567926", "about": "(Current Research in Food Science, 2024)", "key": {"DPP-IV [1]": {"molecular_target": "T1, DPP-IV (Homo sapiens, UniProt P27487)", "T1 sequence (P27487 whole entry)": "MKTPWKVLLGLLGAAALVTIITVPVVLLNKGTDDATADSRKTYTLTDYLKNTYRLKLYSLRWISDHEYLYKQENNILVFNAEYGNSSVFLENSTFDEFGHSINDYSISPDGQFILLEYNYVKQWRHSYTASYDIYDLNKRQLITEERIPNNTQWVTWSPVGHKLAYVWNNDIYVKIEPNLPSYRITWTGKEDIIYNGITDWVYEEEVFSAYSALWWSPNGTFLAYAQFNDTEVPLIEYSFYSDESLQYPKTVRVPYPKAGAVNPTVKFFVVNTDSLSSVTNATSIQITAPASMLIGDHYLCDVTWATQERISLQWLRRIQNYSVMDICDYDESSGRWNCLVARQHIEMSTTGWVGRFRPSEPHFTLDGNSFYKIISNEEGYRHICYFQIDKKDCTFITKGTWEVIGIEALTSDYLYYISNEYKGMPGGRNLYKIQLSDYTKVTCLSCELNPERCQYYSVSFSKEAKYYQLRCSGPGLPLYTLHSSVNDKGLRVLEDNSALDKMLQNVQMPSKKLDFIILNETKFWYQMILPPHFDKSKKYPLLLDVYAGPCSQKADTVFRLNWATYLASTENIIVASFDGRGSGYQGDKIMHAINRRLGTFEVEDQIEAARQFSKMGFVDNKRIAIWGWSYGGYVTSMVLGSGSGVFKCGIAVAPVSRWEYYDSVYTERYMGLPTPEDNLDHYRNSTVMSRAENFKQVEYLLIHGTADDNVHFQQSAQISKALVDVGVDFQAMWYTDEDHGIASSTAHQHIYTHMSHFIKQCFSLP", "assay": "cell-based"}, "DPP-IV [2]": {"molecular_target": "T1, DPP-IV", "assay": "in vitro DPP-IV inhibitory activity", "format": "biochemical", "conditions": "synthesized peptides, in vitro enzyme assay", "procedure,_shortened": "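Human DPP-IV (0.1 U/mL) and Gly-Pro-p-nitroanilide (2 mmol/L) solutions made in 100 mmol/L Tris-HCl, pH 8.0. Substrate and sample preincubated 10 min at 37 °C under subdued light. Enzyme then added and incubated 1 h at 37 °C. Stopped with 1 mol/L sodium acetate, pH 4.0, and absorbance read at 405 nm. Inhibition calculated from sample, sample-blank, control and blank absorbances.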"}, "Caco-2 cell monolayer": {"tested_on": "Caco-2 cell monolayer", "assay": "Caco-2 cell monolayer transmembrane transport", "format": "in vitro ADME, human", "conditions": "4 mM, 120 min", "procedure,_shortened": "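Caco-2 cells seeded at 2 × 10^5 cells/mL on the apical side of 0.4 μm-pore Transwells and cultured 21 days to a differentiated monolayer; TEER over 350 Ω cm2 required. Both sides washed twice and equilibrated 30 min in HBSS. Peptide added apically, HBSS basolaterally, 120 min in incubator. AP and BL liquids analysed by RP-HPLC (1 mL/min, 30 °C column, 220 nm).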"}, "Caco-2 cells [3]": {"tested_on": "Caco-2 cells", "assay": "Caco-2 cell viability, MTT colorimetric assay", "format": "cell-based, human", "conditions": "8 mM peptide, 4 h", "procedure,_shortened": "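Caco-2 cells grown in DMEM with 10% FBS and 1% penicillin-streptomycin at 37 °C, 5% CO2. Seeded at 5 × 10^4 cells/well and incubated 24 h. Medium replaced with peptide at 0.5, 1, 2, 4 or 8 mM for 4 h, 6 replicates per sample. MTT solution (5 mg/mL) added for 4 h, formazan dissolved in DMSO with ~15 min shaking, OD read at 490 nm.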"}, "Caco-2 cells [4]": {"tested_on": "Caco-2 cells", "conditions": "4 mM; ref Mu et al., 2024; cited from earlier work"}, "glucose metabolism": {"tested_on": "glucose metabolism", "conditions": "300 mg/kg, OGTT normal rats; ref Uenishi et al. (2012); cited from earlier work"}}, "note": "Residues, ends and D or L forms follow the SMILES beside them.", "data": [{"compound": "CC(C)[C@H](N)C(=O)N1CCC[C@H]1C(=O)N[C@@H](Cc1ccccc1)C(=O)N[C@@H](Cc1c[nH]c2ccccc12)C(=O)N[C@@H](C)C(=O)O", "note": "[VPFWA] (H-VPFWA-OH; N-terminus and C-terminus assumed)", "values": [{"measurement": "IC50", "setting": "DPP-IV [1]", "result": "325 ± 8.4", "unit": "µM"}, {"measurement": "IC50", "setting": "DPP-IV [2]", "result": "251 ± 12.8", "unit": "µM"}, {"measurement": "passage through the Caco-2 cell monolayer", "setting": "Caco-2 cell monolayer; AP to BL", "result": "pass through the Caco-2 cell monolayer intact"}, {"measurement": "chromatographic peak in the BL-side samples", "setting": "Caco-2 cell monolayer; RP-HPLC", "result": "smallest peak"}, {"measurement": "survival rates of Caco-2 cells", "setting": "Caco-2 cells [3]", "result": "76.03 ± 1.08", "unit": "%"}]}, {"compound": "LDATDMVALVG", "values": [{"measurement": "damage to cell viability of Caco-2 cells", "setting": "Caco-2 cells [4]", "result": "least damage to cell viability"}]}, {"compound": "LPQNIPPL", "values": [{"measurement": "glucose metabolism", "setting": "glucose metabolism", "result": "improved glucose metabolism"}, {"measurement": "plasma insulin levels", "setting": "glucose metabolism", "result": "significantly reduced plasma insulin levels"}]}, {"compound": "SPVAEVPFLR", "values": [{"measurement": "damage to cell viability of Caco-2 cells", "setting": "Caco-2 cells [4]", "result": "least damage to cell viability"}]}]}
